ChEMBL document CHEMBL1144737, “Synthesis and antifungal activity of novel sulfoxide derivatives containing trimethoxyphenyl substituted 1,3,4-thiadiazole and 1,3,4-oxadiazole moiety” (Bioorg Med Chem, 2008)
Values after ≈ are worked out from the molar mass of the structure shown.

Legend:
[1] = system: Fusarium oxysporum; experiment: Antifungal activity against Fusarium oxysporum at 50 ug/ml by poison plate technique; assay type: functional
Method in brief: (§1)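 Poison plate method. Compound in PDA at 50 µg/mL final. Fungi precultured on PDA at 27 ± 1 °C for 4 days, then a ~4 mm mycelial disc was placed in the plate centre and incubated at 27 ± 1 °C for 5 days. Acetone in sterile water was the blank and hymexazol the positive control. Three replicates. Colony diameter was measured and I(%) = [(C − T)/(C − 0.4)] × 100.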

[2] = system: Cytospora; experiment: Antifungal activity against Cytospora mandshurica at 50 ug/ml by poison plate technique; assay type: functional; method in brief: as §1
[3] = system: Fusarium graminearum; experiment: Antifungal activity against Gibberella zeae at 50 ug/ml by poison plate technique; assay type: functional
Method in brief: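 Poison-plate (mycelial growth rate) test at a single final concentration in PDA. Fungus was pre-grown 4 days at 27±1 °C, and a 4 mm mycelial plug was placed at the plate centre and incubated 5 days at 27±1 °C. Acetone in sterile water was the untreated control. Triplicate plates were used; inhibition % = (C−T)/(C−0.4)×100 from colony diameters.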

[4] = system: Sclerotinia sclerotiorum; experiment: Effect on membrane permeability of Sclerotinia sclerotiorum at 100 ug/ml after 240 mins relative to control; assay type: functional, organism-based
Method in brief: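 Washed S. sclerotiorum mycelium (1 g) was placed in tubes with the compound. Conductivity was read over time from 0 to 360 min, then after boiling and cooling. Relative permeability P% = (J1−J0)/(J2−J0)×100.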

[5] = system: Thanatephorus cucumeris; experiment: Antifungal activity against Thanatephorus cucumeris by poison plate technique; assay type: functional, organism-based
Method in brief: (§2)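 Poison-plate assay on PDA against nine plant-pathogenic fungi at 100, 50, 25, 12.5 and 6.25 in the medium. Cultures were grown 4 days at 27±1 °C, and 4 mm mycelial plugs were placed centrally on plates and incubated 5 days at 27±1 °C. Acetone in sterile water was the blank. Inhibition % = (C−T)/(C−0.4)×100 from colony diameters. EC50 was obtained by probit analysis, averaged from at least three separate analyses.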

[6] = system: Phytophthora infestans; experiment: Antifungal activity against Phytophthora infestans by poison plate technique; assay type: functional, organism-based; method in brief: as §2
[7] = system: Sclerotinia sclerotiorum; experiment: Change in mycelial soluble protein content in Sclerotinia sclerotiorum after 24 hrs; assay type: functional
Method in brief: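 Soluble protein was measured in extracts of S. sclerotiorum cultured 15 days in shaken Czapek broth at 27 °C, treated at 100 and harvested at 24 h. Dried mycelium was ground in 0.05 mol/L Tris–HCl pH 7.5 and centrifuged; absorbance was read at 595 nm with buffer blank. Three repetitions.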

[8] = system: Sclerotinia sclerotiorum; experiment: Change in mycelial N-acetyl-glucosamine content in Sclerotinia sclerotiorum after 24 hrs; assay type: functional
Method in brief: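 S. sclerotiorum was grown 15 days in Czapek broth shaken at 140 rpm and 27 °C, then dosed at 100 and sampled at 24 h. Dried mycelium (1.0 g) was ground in 0.05 mol/L Tris–HCl pH 7.5 and centrifuged at 15,000g, 4 °C. Supernatant with K2B4O7 was boiled 3 min, then 1% DMAB was added, 20 min at 36 °C, A544. Three repetitions.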

[9] = system: Botrytis cinerea; experiment: Antifungal activity against Botrytis cinerea by poison plate technique; assay type: functional, organism-based; method in brief: as §2
[10] = system: Fusarium graminearum; experiment: Antifungal activity against Gibberella zeae by poison plate technique; assay type: functional, organism-based; method in brief: as §2
[11] = system: Sclerotinia sclerotiorum; experiment: Antifungal activity against Sclerotinia sclerotiorum by poison plate technique; assay type: functional, organism-based; method in brief: as §2
[12] = system: Cytospora; experiment: Antifungal activity against Cytospora mandshurica by poison plate technique; assay type: functional; method in brief: as §2
[13] = system: Colletotrichum gloeosporioides; experiment: Antifungal activity against Colletotrichum gloeosporioides by poison plate technique; assay type: functional, organism-based; method in brief: as §2
[14] = system: Sclerotinia sclerotiorum; experiment: Change in mycelial chitinase activity in Sclerotinia sclerotiorum assessed as N-acetyl-glucosamine level after 24 hrs
Method in brief: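 Mycelial extract came from S. sclerotiorum grown 15 days in shaken Czapek broth at 27 °C, dosed at 100 and harvested at 24 h, in Tris–HCl pH 7.5. Extract was incubated with colloidal chitin 1 h at 37 °C, boiled and centrifuged. Released GlcNAc was read with 0.8 M K2B4O7, boiling, 1% DMAB, 20 min at 36 °C, A544. The blank was boiled before incubation.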

[15] = system: Sclerotinia sclerotiorum; experiment: Change in mycelial pyruvate content in Sclerotinia sclerotiorum after 24 hrs; assay type: functional
Method in brief: (§3)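 S. sclerotiorum was grown from six 4 mm discs in 90 mL Czapek medium, shaken at 140 rpm and 27 °C for 15 days. Compound was then added at 100 µg/mL. Mycelium was harvested at 0.5–24 h, ground in 0.05 mol/L Tris–HCl pH 7.5 and centrifuged at 15,000g, 4 °C, for 30 min. Three repetitions. Supernatant read-outs: reducing sugar by DNS at 540 nm against glucose; chitosan (D-GlcNAc) by K2B4O7/DMAB at 544 nm; pyruvate by DNPH/NaOH at 520 nm; protein at 595 nm. Tris–HCl blank.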

[16] = system: Sclerotinia sclerotiorum; experiment: Change in mycelial reducing sugar level in Sclerotinia sclerotiorum after 24 hrs relative to hymexazol; assay type: functional; parameters: scale not given: the % may be the effect or the level left; method in brief: as §3
[17] = system: Sclerotinia sclerotiorum; experiment: Effect on sporule germination in Sclerotinia sclerotiorum assessed as germination ratio at 100 ug/ml; assay type: functional
Method in brief: (§4)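 Compound was mixed into PDA at 0, 20, 40, 60, 80 and 100 µg/mL, and 0.5 mL spore suspension was spread per plate. Plates were incubated at 27 °C and checked every 2 h after 24 h. Germination was scored when control germination exceeded 90%, in three fields per dish, with three replicates. GR% = 100 × G/S.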

[18] = system: Rhizoctonia solani; experiment: Antifungal activity against Rhizoctonia solani by poison plate technique; assay type: functional, organism-based
Method in brief: (§5)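 Poison plate mycelial growth assay on PDA at 100, 50, 25, 12.5 and 6.25 µg/mL. Mycelial discs were grown at 27 ± 1 °C for 5 days and radial colony growth was measured. EC50 was estimated by probit analysis and averaged from at least three separate analyses.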

[19] = system: Sclerotinia sclerotiorum; experiment: Change in mycelial chitosan content in Sclerotinia sclerotiorum after 6 hrs; assay type: functional; method in brief: as §3
[20] = system: Sclerotinia sclerotiorum; experiment: Change in mycelial soluble protein content in Sclerotinia sclerotiorum after 0.5 hr relative to control; assay type: functional; method in brief: as §3
[21] = system: Sclerotinia sclerotiorum; experiment: Change in mycelial reducing sugar level in Sclerotinia sclerotiorum after 24 hrs; assay type: functional; method in brief: as §3
[22] = system: Fusarium oxysporum; experiment: Antifungal activity against Fusarium oxysporum by poison plate technique; assay type: functional, organism-based; method in brief: as §5
[23] = system: Sclerotinia sclerotiorum; experiment: Effect on sporule germination in Sclerotinia sclerotiorum assessed as germination ratio at 80 ug/ml; assay type: functional; method in brief: as §4
[24] = system: Sclerotinia sclerotiorum; experiment: Change in mycelial reducing sugar level in Sclerotinia sclerotiorum upto 3 hrs relative to control; assay type: functional; parameters: scale not given: the % may be the effect or the level left; method in brief: as §3

Compound `CCOC(=O)C[S+]([O-])c1nnc(-c2cc(OC)c(OC)c(OC)c2)s1` (stereo not given) has an inhibition at 50 µg/mL [1] of 4.58%, an inhibition at 50 µg/mL [2] of 8.42% and an inhibition at 50 µg/mL [3] of 34.8%.
With `CCOC(=O)C[S+]([O-])c1nnc(-c2cc(OC)c(OC)c(OC)c2)o1` (stereo not given) the inhibition at 50 µg/mL [1] was 1.47%, the inhibition at 50 µg/mL [2] was 6.9% and the inhibition at 50 µg/mL [3] was 18.1%.
For `CCOCC[S+]([O-])c1nnc(-c2cc(OC)c(OC)c(OC)c2)s1` (stereo not given), the inhibition at 50 µg/mL [1] was 8.14%, the inhibition at 50 µg/mL [2] was 16.1% and the inhibition at 50 µg/mL [3] was 16.8%.
With `COc1cc(-c2nnc([S+]([O-])Cc3cccc(F)c3)o2)cc(OC)c1OC` (stereo not given) the inhibition at 50 µg/mL [1] was -0.88%, the inhibition at 50 µg/mL [2] was -0.31% and the inhibition at 50 µg/mL [3] was 7.29%.
Compound `COc1cc(-c2nnc([S+]([O-])Cc3ccccc3Cl)o2)cc(OC)c1OC` (stereo not given) has an inhibition at 50 µg/mL [1] of 7.04%, an inhibition at 50 µg/mL [2] of -0.33% and an inhibition at 50 µg/mL [3] of 7.79%.
Work on `Cc1cc(O)no1` [HYMEXAZOL] yielded a permeability [4] of 24.6%, an inhibition at 50 µg/mL [1] of 52.1% and an inhibition at 50 µg/mL [2] of 52%. It also gave an EC50 [5] of 40.4 µg/mL (≈ 408 µM), an EC50 [6] of 25.1 µg/mL (≈ 253 µM) and an Activity [7] of 0.91 mg/mL. It also gave an inhibition at 50 µg/mL [3] of 53.7%, an Activity [8] of 0.13 mg/mL and an EC50 [9] of 5.12 µg/mL (≈ 51.7 µM). The EC50 [10] was 26.4 µg/mL (≈ 266 µM), the EC50 [11] was 4.63 µg/mL (≈ 46.7 µM) and the EC50 [12] was 21.4 µg/mL (≈ 216 µM). For the same compound, the EC50 [13] was 15.8 µg/mL (≈ 159 µM) and the Activity [14] was 0.124 mg/mL.
`COc1cc(-c2nnc([S+]([O-])Cc3ccccc3)o2)cc(OC)c1OC` (stereo not given) gave an Activity [15] of 0.19 mg/mL, an Activity [16] of 8.8% and an Activity [17] of 5.4%. It also gave a permeability [4] of 26.7%, an inhibition at 50 µg/mL [1] of 52.3% and an EC50 [18] of 44.7 µg/mL (≈ 119 µM). For the same compound, the inhibition at 50 µg/mL [2] was 56.1%, the Activity [19] was 0.12 mg/mL and the EC50 [5] was 23.4 µg/mL (≈ 62.6 µM). The EC50 [6] was 33.1 µg/mL (≈ 88.4 µM), the Activity [7] was 0.69 mg/mL and the Activity [20] was 43%. The Activity [21] was 0.37 mg/mL, the inhibition at 50 µg/mL [3] was 53.3% and the EC50 [22] was 58.5 µg/mL (≈ 156 µM). The Activity [8] was 0.12 mg/mL, the EC50 [9] was 21.6 µg/mL (≈ 57.8 µM) and the EC50 [10] was 28.8 µg/mL (≈ 77 µM). For the same compound, the EC50 [11] was 19.9 µg/mL (≈ 53.2 µM), the EC50 [12] was 64 µg/mL (≈ 171 µM) and the Activity [23] was 12.6%. For the same compound, the EC50 [13] was 39.4 µg/mL (≈ 105 µM), the Activity [24] was 13.3% and the Activity [14] was 0.125 mg/mL.
`COc1cc(-c2nnc([S+]([O-])Cc3ccc(Cl)nc3)o2)cc(OC)c1OC` (stereo not given) showed an inhibition at 50 µg/mL [1] of 14.9%, an inhibition at 50 µg/mL [2] of 11.9% and an inhibition at 50 µg/mL [3] of 31.9%.
In the case of `COc1cccc(C[S+]([O-])c2nnc(-c3cc(OC)c(OC)c(OC)c3)s2)c1` (stereo not given), the inhibition at 50 µg/mL [1] is reported as 8.65%, the inhibition at 50 µg/mL [2] is reported as 11% and the inhibition at 50 µg/mL [3] is reported as 8.29%.
Compound `COc1ccccc1C[S+]([O-])c1nnc(-c2cc(OC)c(OC)c(OC)c2)o1` (stereo not given) has an inhibition at 50 µg/mL [1] of 32.3%, an inhibition at 50 µg/mL [2] of 18.2% and an inhibition at 50 µg/mL [3] of 29.9%.
For `COc1cc(-c2nnc([S+]([O-])Cc3cccc(F)c3)s2)cc(OC)c1OC` (stereo not given), the inhibition at 50 µg/mL [1] was 11.7%, the inhibition at 50 µg/mL [2] was 12% and the inhibition at 50 µg/mL [3] was 14.9%.
For `COc1cccc(C[S+]([O-])c2nnc(-c3cc(OC)c(OC)c(OC)c3)o2)c1` (stereo not given), the inhibition at 50 µg/mL [1] was 30.5%, the inhibition at 50 µg/mL [2] was 25.7% and the inhibition at 50 µg/mL [3] was 37.7%.
With `COc1cc(-c2nnc([S+]([O-])Cc3cccc([N+](=O)[O-])c3)s2)cc(OC)c1OC` (stereo not given) the inhibition at 50 µg/mL [1] was 3.31%, the inhibition at 50 µg/mL [2] was 6.63% and the inhibition at 50 µg/mL [3] was 5.45%.
In the case of `COc1cc(-c2nnc([S+]([O-])Cc3ccccc3F)o2)cc(OC)c1OC` (stereo not given), the inhibition at 50 µg/mL [1] is reported as 4.4%, the inhibition at 50 µg/mL [2] is reported as 2.82% and the inhibition at 50 µg/mL [3] is reported as 11.3%.
Work on `COc1cc(-c2nnc([S+]([O-])Cc3ccccc3)s2)cc(OC)c1OC` (stereo not given) yielded an inhibition at 50 µg/mL [1] of 15.5%, an inhibition at 50 µg/mL [2] of 16% and an inhibition at 50 µg/mL [3] of 26.9%.
Work on `COc1cc(-c2nnc([S+]([O-])Cc3ccc(F)cc3)s2)cc(OC)c1OC` (stereo not given) yielded an inhibition at 50 µg/mL [1] of 2.54%, an inhibition at 50 µg/mL [2] of 3.83% and an inhibition at 50 µg/mL [3] of 6.4%.
